Results reported in ChEMBL document CHEMBL1123549, “Detection of N-acetyl-p-benzoquinone imine produced during the hydrolysis of the model phenacetin metabolite N-(pivaloyloxy)phenacetin” (J Med Chem, 1986).
One block for each compound: values may come before it.

Assays:
Type in all cases: ADME
[1] = Pseudo-first-order rate constant for the decomposition of compound at 25 degree C in presence of HCl at pH 2.62; settings: buffer
Method in brief: (§1)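 Hydrolysis run in 5 vol % CH3CN-H2O, ionic strength 0.50 M (KCl), HCl solution, (25.0 ± 0.1) °C. pH meter readings corrected as pH = reading − 0.05, calibrated on standardized HCl. Progress followed by repetitive UV absorbance scans. Absorbance vs. time at 266.5 and 245 nm fit by least squares to the rate equation for two consecutive first-order processes, giving pseudo-first-order rate constants.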

[2] = (§2) Pseudo-first-order rate constant for the decomposition of compound at 25 degree C in presence of HCl at pH 2.00; settings: buffer; method in brief: as §1
[3] = Pseudo-first-order rate constant for the decomposition of compound at 25 degree C in presence of HCl at pH 2.31; settings: buffer; method in brief: as §1
[4] = (§3) Pseudo-first-order rate constant for the decomposition of compound at 25 degree C in presence of HCl at pH 1.00; settings: buffer; method in brief: as §1
[5] = Pseudo-first-order rate constant for the decomposition of compound at 25 degree C in presence of HCl at pH 1.59; settings: buffer; method in brief: as §1
[6] = Pseudo-first-order rate constant for the decomposition of compound at 25 degree C in presence of HCl at pH 1.30; settings: buffer, pH 1.3; method in brief: as §1
[7] = Pseudo-first-order rate constant for the decomposition of compound at 25 degree C in presence of K2HPO4/[…]/HCl at pH 6.77; settings: buffer
Method in brief: (§4)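 Hydrolysis followed by UV absorbance (repetitive scans; traces at 266.5 and 245 nm) at 25.0 ± 0.1 °C in 5 vol % CH3CN-H2O, ionic strength 0.50 M (KCl). Media were HCl solutions, or acetate or phosphate buffers at 0.01 M total buffer. Meter pH was corrected by subtracting 0.05. Rate constants came from fitting absorbance vs. time to a first-order or two-consecutive-first-order equation.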

[8] = Pseudo-first-order rate constant for the decomposition of compound at 25 degree C in presence of K2HPO4/[…]/HCl at pH 5.75; settings: buffer; method in brief: as §4
[9] = Pseudo-first-order rate constant for the decomposition of compound at 25 degree C in presence of KOAc/HCl at pH 5.64; settings: buffer; method in brief: as §4
[10] = Pseudo-first-order rate constant for the decomposition of compound at 25 degree C in presence of K2HPO4/[…]/HCl at pH 7.55; settings: buffer; method in brief: as §4
[11] = Pseudo-first-order rate constant for the decomposition of compound at 25 degree C in presence of HCl at pH 1.00; Too fast to measure by conventional methods; settings: buffer; method in brief: as §4
[12] = as §2; settings: buffer; method in brief: as §4; remark: listed apart in the source
[13] = Pseudo-first-order rate constant for the decomposition of compound at 25 degree C in presence of HCl at pH 2.00; Too fast to measure by conventional methods; settings: buffer; method in brief: as §4
[14] = Pseudo-first-order rate constant for the decomposition of compound at 25 degree C in presence of HCl at pH 3.02; settings: buffer; method in brief: as §4
[15] = as §3; settings: buffer; method in brief: as §4; remark: listed apart in the source
[16] = Pseudo-first-order rate constant for the decomposition of compound at 25 degree C in presence of KOAc/HCl at pH 3.71; settings: buffer; method in brief: as §4
[17] = Pseudo-first-order rate constant for the decomposition of compound at 25 degree C in presence of KOAc/HCl at pH 4.60; settings: buffer, pH 4.6; method in brief: as §4

SMILES: CC(=O)N=C1C=CC(=O)C=C1
k'' [1]: 0.000575 s⁻¹
k'' [2]: 0.000977 s⁻¹
k'' [3]: 0.000703 s⁻¹
k'' [4]: 0.00639 s⁻¹
k'' [5]: 0.0019 s⁻¹
k'' [6]: 0.0034 s⁻¹

k0 [7]: 0.0219 s⁻¹
k' [7]: 0.0000512 s⁻¹
k0 [8]: 0.0226 s⁻¹
k' [8]: 0.000303 s⁻¹
k'' [8]: 0.00287 s⁻¹
k0 [9]: 0.0224 s⁻¹
k' [9]: 0.000394 s⁻¹
k'' [9]: 0.00261 s⁻¹
k'' [2]: 0.000996 s⁻¹
k0 [10]: 0.0214 s⁻¹
k' [10]: 0.0000288 s⁻¹
k'' [4]: 0.00606 s⁻¹
k0 [12]: 0.0252 s⁻¹
k0 [14]: 0.0205 s⁻¹
k' [14]: 0.155 s⁻¹
k'' [14]: 0.000476 s⁻¹
k0 [15]: 0.0271 s⁻¹
k0 [16]: 0.0246 s⁻¹
k' [16]: 0.0246 s⁻¹
k'' [16]: 0.000471 s⁻¹
k0 [17]: 0.0263 s⁻¹
k' [17]: 0.0037 s⁻¹
k'' [17]: 0.000642 s⁻¹
SMILES: CCOc1ccc(N(OC(=O)C(C)(C)C)C(C)=O)cc1
k' [11]: Too fast to measure by conventional methods
k' [13]: Too fast to measure by conventional methods
